# High-throughput results deposited in PubChem BioAssay by Broad Institute.
# An excerpt weighted towards active compounds, which were near 2.5% of everything screened.
# CDK5 p35 inh: inhibitors of human CDK5/p35 kinase, primary screen, biochemical, single concentration. AID 488839, 2010. Recombinant CDK5/p35, ADP-Glo luminescence, 60 min. 330,000 tested, 0.01% active. inhibition, % at 10 µM;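 active = highest replicate inhibition of at least 50% and at least 75% of replicates reaching 50%; inconclusive = only one of the two criteria met; inactive = both criteria failed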;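 also: plate controls were DMSO neutral control for no effect and GW8510 at 10 µM for full effect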
# Target sequence (Q00535 whole entry, looked up): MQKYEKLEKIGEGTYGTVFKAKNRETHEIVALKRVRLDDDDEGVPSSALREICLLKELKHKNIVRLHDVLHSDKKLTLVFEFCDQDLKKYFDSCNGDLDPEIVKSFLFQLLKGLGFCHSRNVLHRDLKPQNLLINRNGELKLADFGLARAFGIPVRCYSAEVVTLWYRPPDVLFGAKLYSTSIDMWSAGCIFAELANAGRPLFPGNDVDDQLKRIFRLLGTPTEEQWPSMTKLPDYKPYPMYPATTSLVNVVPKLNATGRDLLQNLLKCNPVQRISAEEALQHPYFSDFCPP
# Target sequence (Q15078 whole entry, looked up): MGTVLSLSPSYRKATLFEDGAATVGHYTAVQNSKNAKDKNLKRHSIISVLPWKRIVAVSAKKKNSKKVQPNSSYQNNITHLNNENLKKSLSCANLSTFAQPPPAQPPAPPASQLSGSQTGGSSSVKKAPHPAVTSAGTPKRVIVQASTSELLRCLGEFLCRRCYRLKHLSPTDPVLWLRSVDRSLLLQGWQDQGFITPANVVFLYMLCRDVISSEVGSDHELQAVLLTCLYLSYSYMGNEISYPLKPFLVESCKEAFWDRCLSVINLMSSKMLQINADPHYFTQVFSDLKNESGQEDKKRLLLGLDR
# SR-BI DiI-HDL act: activators of SR-BI mediated DiI-HDL uptake, primary screen, ldlA[mSR-BI] CHO cells, DiI fluorescence | activation, % at 12.5 µM | 320,000 tested, 0.096% active | 3 h; 100 = double the neutral-control signal;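 active = mean replicate activation of at least 60% and every replicate at or above 60%; inconclusive = mean or all-replicate condition met, but not both; inactive = mean below 60% and not all replicates reaching 60%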;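 also: 0% = median plate neutral-control signal and 100% = twice that signal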
#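 Material – SR-BI-overexpressing, LDLR-lacking CHO cells · Medium – BSA-supplemented, HEPES-buffered Ham's F12, pH 7.4 · Doses – single concentration · Times – compound with DiI-HDL co-incubation, 3 h at 37 °C · Measured by – bottom-read fluorescence, 550/595 nm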
# NSD2 HMT inh: NSD2 histone methyltransferase inhibitors, primary screen, biochemical, AlphaScreen, single concentration, set 2; 310,000 tested, 0.54% active; AID 743445, 2014; inhibition, % at 12.5 µM; NSD2 peptide methylation, 120 min; Histone-lysine N-methyltransferase NSD2 (Homo sapiens), O96028
# DYRK1A inh: rat Dyrk1A kinase inhibitors, primary screen, biochemical, single point, plate reader; inhibition, % at 12.5 µM; ADP-Glo luminescence, NFATc1 peptide; AID 504441, 2011; 310,000 tested, 0.43% active; Dual specificity tyrosine-phosphorylation-regulated kinase 1A (Rattus norvegicus), Q63470;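 also: plate controls were vehicle with enzyme for no effect and no enzyme for full effect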
# SR-BI HDL uptake: inhibitors of SR-BI mediated HDL lipid uptake, primary screen, ldlA[mSR-BI] cells, fluorescence, single point; Scavenger receptor class B member 1 (Mus musculus), Q61009; ldlA[mSR-BI] CHO cells, DiI-HDL uptake fluorescence, 3 h; inhibition, % at 12.5 µM; 320,000 tested, 0.96% active;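 active = mean replicate inhibition of at least 70% and a set share of replicates each scoring 70 or more; inconclusive = meets just one of the two criteria; inactive = fails both criteria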;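 also: 0% = median of neutral control wells and 100% = median of positive control wells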
# dFosB activator: activators of delta FosB homodimer, primary screen, biochemical, fluorescence polarization, TAMRA-CDK5 oligo, single point. Protein FosB (Mus musculus), P13346. purified delta FosB; percent of positive-control signal above neutral wells. activation, % at 25 µM. 340,000 tested, 0.99% active;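 active = mean activation above about 17%, with every replicate also reaching it, limit read from the data, passing the limit was not always enough; inconclusive = only one of the two conditions met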
# DiI quencher: DiI fluorescence quenching in cell-free counter-screen | AC50, µM (series often up to 35 µM), for inactives: top-dose activity change, negative = quenching | cell-free DiI-HDL fluorescence quenching, 30 min | AID 540326 | 470 tested, 20% active | shares compounds with SR-BI HDL uptake;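 active = quenching, a falling signal, with AC50 below a set limit tied to the top valid dose, actives reach about 32 µM in these data; inconclusive = no clear call, values can overlap the other calls; inactive = rising signal, and the rest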
# The depositor's hits bear a star; ? = inconclusive; . = no result given. Rule as the data show it, unless noted: active = inhibition above about 50%; inactive = the rest.
SMILES,CDK5 p35 inh,SR-BI DiI-HDL act,NSD2 HMT inh,DYRK1A inh,SR-BI HDL uptake,dFosB activator,DiI quencher
COc1ccc(-n2c(C)cc(/C=C/c3nc(O)c([N+](=O)[O-])c(=O)[nH]3)c2C)cc1,-1,3,33,-1,-3,-12,.
CC1Cc2ccccc2N1C(=O)Cn1nnc(-c2ccccc2NC(=O)C2CCC2)n1 (centres undefined),-1,-79,-11,3,79*,-6,15%
COC(=O)c1ccc(CNC(=O)c2ccc(OC)c(S(=O)(=O)NC3CC3)c2)cc1,.,.,-1,.,.,.,.
O=C(C[C@H]1C/C=C\CCC(=O)OC[C@H]2CCCN2C1=O)NCCO,0,11,.,-5,-11,-2,2%
COc1cccc(NC(=O)Cn2c(=O)n(CCCC(=O)NCc3ccco3)c(=O)c3ccccc32)c1,0,?,2,.,-118,-10,.
CCOc1ccc(NC(=O)CN2CCN(CC(=O)Nc3ccc(Cl)c(C(F)(F)F)c3)CC2)cc1,1,-37,4,6,37,-27,1%
Cc1nn(Cc2c(Cl)cccc2Cl)c(C)c1NC(=O)CCCn1nc([N+](=O)[O-])c(Cl)c1C,0,-80,0,5,80*,-6,-7%
COCCNC(=O)c1ccc(CS(=O)(=O)c2cccc(C(F)(F)F)c2)o1,-1,-75,3,-2,75*,-8,9%
COc1ccc(N2CCN(CCCNC(=O)C(=O)c3c(C)[nH]c4ccccc34)CC2)cc1,-1,-24,14,-1,24,-5,.
COc1ccc(-c2nc(CN3CCN(c4ncnc5ccccc45)CC3)c(C)o2)c(OC)c1,0,-72,.,2,72*,-10,-1%
O=C(NCCn1cc(SCC(=O)N2CCOCC2)c2ccccc21)c1c(F)cccc1F,-1,13,.,1,-13,-2,-3%
O=C1c2ccccc2C(=O)c2c1cccc2N1CCCC1,3,-44,43,49,44,-1,.
Cc1ccc(S(=O)(=O)N/N=C/c2ccc(C#N)cc2)cc1,-2,-3,0,2,3,0,.
CC1CCCCC1NC(=O)C1CCN(C(=O)c2sccc2-n2cccc2)CC1 (centres undefined),1,-44,.,-5,44,1,-2%
Cc1ccc(NC(=O)c2ccc3c(=O)n4c(nc3c2)CCC4)cc1F,0,-51,1,7,51,-8,.
O=C(c1ccc(S(=O)(=O)NCc2ccco2)cc1)N1CCN(Cc2ccccc2)CC1,0,-65,-1,-4,65,-1,0%
O=C(O)c1ccc(-c2nc(-c3ccccc3)c(-c3cccs3)[nH]2)cc1,-1,.,-2,3,.,2,.
CCN(C(=O)COn1nnc2ccc(S(=O)(=O)N(C)C)cc21)C1CCS(=O)(=O)C1 (centres undefined),2,-21,-5,-1,21,-3,-3%
CC(C)C(C(=O)OCC(=O)c1ccc2c(c1)NC(=O)CO2)N1C(=O)c2ccccc2C1=O (centres undefined),1,-23,.,-2,23,23*,-1%
Cc1sc(NC(=O)Cc2ccc3c(c2)OCO3)nc1-c1ccc2c(c1)CCN2C(=O)c1cccc(F)c1,1,-77,-1,2,77*,-8,-2%
CC(=O)c1cccc(NC(=O)c2ccc3c(c2)CCN3S(=O)(=O)c2ccccc2)c1,-1,-91,1,3,91*,-3,1%
CN(C)CCNc1cccc2sc3ccc(O)cc3c(=O)c12,.,.,16,.,.,.,.
COCCn1c(=O)[nH]c(=O)c2c1nc(-c1ccc(-c3ccc(Cl)cc3[N+](=O)[O-])o1)n2Cc1ccccc1,0,-10,-1,-4,10,-10,.
CSc1ncccc1C(=O)OCC(=O)NC1CC1,0,22,1,0,-22,-4,.
COc1ccc(CCn2c(=O)[nH]c3cc(C(=O)N4CCN(c5ccccc5)CC4)ccc3c2=O)cc1OC,-1,-67,-3,-9,67,-3,.
SMILES,CDK5 p35 inh,SR-BI DiI-HDL act,NSD2 HMT inh,DYRK1A inh,SR-BI HDL uptake,dFosB activator,DiI quencher
O=C(CCOc1ccccc1)N1CCCC(Nc2ccccc2)C1 (centres undefined),.,.,2,.,.,.,.
COc1ccc(CCNC(=O)CCC(=O)N2CC(C)Oc3ccc(Cl)cc32)cc1OC (centres undefined),0,-71,.,-7,?,-2,-2%
CCS(=O)(=O)N1CCN=C1SC(C)c1ccccc1 (centres undefined),-2,8,-5,-7,-8,2,.
Cc1ccc2oc(-c3cccc(NC(=O)c4cc(-n5cnnc5)ccc4Cl)c3)nc2c1,0,-76,0,-7,76*,-20,15%
C[C@@H]1CN([C@H](C)CO)C(=O)c2cc(NC(=O)Nc3ccc4c(c3)OCO4)ccc2O[C@H]1CN(C)Cc1ccncc1,9,-29,.,-3,29,-8,.
O=C(N/N=C/c1c(O)ccc2ccccc12)Nc1ccccc1,.,.,-4,.,.,.,.
CN(Cc1ccc(OC(F)F)cc1)C(=O)c1ccccc1Sc1ccccc1C#N,-2,-85,0,.,85*,-13,-4%
CC[C@@]1(C(=O)OC)N[C@H](CN(C)C(=O)C2CCCCC2)[C@@H]2C(=O)N(Cc3ccccc3)C(=O)[C@@H]21,5,-8,.,-2,8,-7,.
CCc1cccc(NC(=S)Nc2cccc3ccccc23)c1,0,-12,-2,-4,12,-9,.
COc1ccc([C@H]2/C=C\CN(S(=O)(=O)c3ccc(C)cc3)[C@@H](C)C(=O)N2Cc2ccc(F)cc2)cc1,-1,-51,.,.,51,7,-2%
CCc1cc(CNC(=O)C2CCC(=O)N(CCc3cccc(F)c3)C2)on1 (centres undefined),1,6,-2,.,-6,0,-1%
CCCCCCC(=O)Nc1nc(C)c(-c2csc(Nc3ccc(Cl)cc3)n2)s1,1,-120,.,57*,120*,-5,1.1µM*
CCOc1ccccc1CNC(=O)C1CCN(C(=O)c2sccc2-n2cccc2)CC1,-1,-70,1,-2,70,-16,-4%
Cc1c(Nc2nc3ccccc3nc2N2CCN(c3ccccc3)CC2)c(=O)n(-c2ccccc2)n1C,-1,-72,1,-4,?,-10,-8%
CC1CCCCC1NC(=O)c1nn(C)c2c1CS(=O)(=O)c1ccccc1-2 (centres undefined),0,-78,-1,-4,78*,-3,1%
